Experimental findings from ChEMBL document CHEMBL1140527, “Synthesis and antimicrobial activity of some novel nucleoside analogues of adenosine and 1,3-dideazaadenosine” (2007) are described below.

As usually defined, the MIC is the lowest concentration found to suppress growth. High values mean weaker potency, low ones greater potency.

Common to all, as to assay type: functional
In one experiment the test system is Aspergillus fumigatus. Kind of experiment: Antifungal activity against Aspergillus fumigatus by disc diffusion method. The procedure, abridged:
(§1)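 Fungi were screened first by disc diffusion on corn meal agar, with M-3 broth susceptibility test medium. MIC was then determined by broth dilution.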

Another experiment concerns Cryptococcus neoformans. Kind of experiment: Antifungal activity against Cryptococcus neoformans by disc diffusion method. The procedure, abridged: as §1
A general note: In agar diffusion tests the substance spreads into inoculated agar from a disc or well.

The next experiment has as its system Talaromyces marneffei. Kind of experiment: Antifungal activity against Penicillium marneffei by disc diffusion method. The method, boiled down: as §1
The test system of another experiment is Mucor. Kind of experiment: Antifungal activity against Mucor sp. by disc diffusion method. The method, boiled down: as §1
In the next experiment the test system is Streptococcus. Kind of experiment: Antibacterial activity against Streptococcus group D after 18 to 24 hrs by disc diffusion method. The method, boiled down: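 Kirby-Bauer disc diffusion: sterile 6 mm filter-paper discs impregnated with compound at 1.5, 1.1, 0.57, 0.28, 0.14 and 0.07 per mL. Discs showing zones were followed by broth dilution: doubling dilutions in 50% DMSO–H2O, inoculum to 0.5 McFarland, 37 °C for 18–24 h. MIC was the lowest dilution preventing visible turbidity. The initial solution (12.5% DMSO) was not scored.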

A further experiment concerns Candida albicans. As to the kind of experiment: Antifungal activity against Candida albicans by disc diffusion method. The method, boiled down:
as §1

≈ marks a conversion by molar mass, not a printed value.

For the molecule `C=CCSC[C@H]1O[C@@H](n2cnc3c([N+](=O)[O-])cccc32)[C@H](O)[C@@H]1O`, the minimum inhibitory concentration (MIC) in the experiment with Aspergillus fumigatus amounted to 0.38 µM (≈ 0.134 µg/mL); in the experiment on Cryptococcus neoformans, 0.38 µM (≈ 0.134 µg/mL); in the experiment on Talaromyces marneffei it was 0.38 µM (≈ 0.134 µg/mL); against Mucor it was 0.38 µM (≈ 0.134 µg/mL); against Streptococcus, 1.25 µM (≈ 0.439 µg/mL); in the experiment with Candida albicans, 0.38 µM (≈ 0.134 µg/mL).

In the case of `CCOC(=O)CCSC[C@H]1O[C@@H](n2cnc3c(N)cccc32)[C@H](O)[C@@H]1O`, the MIC was 0.38 µM (≈ 0.145 µg/mL) with Aspergillus fumigatus; 0.38 µM (≈ 0.145 µg/mL) against Cryptococcus neoformans; 0.38 µM (≈ 0.145 µg/mL) against Talaromyces marneffei; 0.38 µM (≈ 0.145 µg/mL) with Mucor; 0.19 µM (≈ 0.0725 µg/mL) with Streptococcus; 0.38 µM (≈ 0.145 µg/mL) in the experiment on Candida albicans.

For the molecule `CN[C@H](CC(C)C)C(=O)N[C@H]1C(=O)N[C@@H](CC(N)=O)C(=O)N[C@H]2C(=O)N[C@H]3C(=O)N[C@H](C(=O)N[C@H](C(=O)O)c4cc(O)cc(O)c4-c4cc3ccc4O)[C@H](O)c3ccc(c(Cl)c3)Oc3cc2cc(c3O[C@@H]2O[C@H](CO)[C@@H](O)[C@H](O)[C@H]2O[C@H]2C[C@](C)(N)[C@H](O)[C@H](C)O2)Oc2ccc(cc2Cl)[C@H]1O` [VANCOMYCIN], the MIC against Streptococcus turned out to be 0.78 µM (≈ 1.13 µg/mL).

For the molecule `OC(Cn1cncn1)(Cn1cncn1)c1ccc(F)cc1F` [FLUCONAZOLE], the MIC against Aspergillus fumigatus, in the experiment with Cryptococcus neoformans, in the experiment on Talaromyces marneffei, against Mucor and against Candida albicans was 0.52 µM (≈ 0.159 µg/mL) each time.

As for `Nc1cccc2c1ncn2[C@@H]1O[C@H](CSCCC(=O)O)[C@@H](O)[C@H]1O`, the MIC against Aspergillus fumigatus is 0.75 µM (≈ 0.265 µg/mL); with Cryptococcus neoformans it was 0.75 µM (≈ 0.265 µg/mL); against Talaromyces marneffei, 0.75 µM (≈ 0.265 µg/mL); in the experiment with Mucor, 0.75 µM (≈ 0.265 µg/mL); against Streptococcus it was 0.38 µM (≈ 0.134 µg/mL); against Candida albicans, 0.75 µM (≈ 0.265 µg/mL).

As to `Nc1ncnc2c1ncn2[C@@H]1O[C@H](CSCCC(=O)O)[C@@H](O)[C@H]1O`, the MIC against Aspergillus fumigatus was determined as 1.5 µM (≈ 0.533 µg/mL); with Cryptococcus neoformans it was 1.5 µM (≈ 0.533 µg/mL); in the experiment on Talaromyces marneffei, 1.5 µM (≈ 0.533 µg/mL); against Mucor it was 1.5 µM (≈ 0.533 µg/mL); with Streptococcus, 0.755 µM (≈ 0.268 µg/mL); in the experiment on Candida albicans, 1.5 µM (≈ 0.533 µg/mL).

As to `C=CCSC[C@H]1O[C@@H](n2c(CC)nc3c([N+](=O)[O-])cccc32)[C@H](O)[C@@H]1O`, the MIC with Aspergillus fumigatus, in the experiment with Cryptococcus neoformans, with Talaromyces marneffei, in the experiment with Mucor and against Candida albicans was 2 µM (≈ 0.759 µg/mL) throughout.

In the case of `Clc1ccc(COC(Cn2ccnc2)c2ccc(Cl)cc2Cl)c(Cl)c1` (stereo not given) [MICONAZOLE], the minimum inhibitory concentration (MIC) in the experiment with Aspergillus fumigatus, in the experiment with Cryptococcus neoformans, in the experiment on Talaromyces marneffei, against Mucor and against Candida albicans was 0.77 µM (≈ 0.32 µg/mL) in each case.
